Source: PubChem BioAssay (several laboratories)
Granule exo inh – lytic granule exocytosis inhibition; actives 0.66% (n = 360,000); inhibition, % at 10 µM; TALL-104 LAMP-1 surface exposure, flow cytometry; cells stimulated with thapsigargin and PMA; AID 651702;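 active = inhibition above about 55%, limit read from the data; inconclusive = no clear call, values can overlap the other calls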
MC4R antagonist – antagonists of human melanocortin 4 receptor (MC4R); MC4R-expressing cells, MTII-stimulated cAMP, LANCE TR-FRET; inhibition, % at 6.5 µM; actives 0.48% (n = 360,000); AID 540295;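 active = inhibition above its plate's cutoff, the mean of tested wells on that plate plus 3 SD, cut at about 29% in these data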;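 also: 0% = Melanotan II alone and 100% = Melanotan II plus saturating MCL0020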
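material = U2OS cells stably expressing human melanocortin 4 receptor (MC4R) | also added = Melanotan II challenge | dosing = single nominal compound dose of 6.5 µM | detection = TR-FRET with Eu-cAMP and labeled anti-cAMP, 671 nm | replication = singlicate | timing = compound 30 min, challenge 1 h, detection 1 h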
MC4R barr agon – agonists of human melanocortin 4 receptor (MC4R) beta-arrestin | AID 540308 | activation, % at 8.9 µM | actives 0.98% (n = 360,000) | U2OS MC4R beta-arrestin complementation, luminescence; percent of melanotan II response, DMSO zero;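 active = activation above a per-plate cutoff, the mean activation of sample wells on that plate plus 3 SD, cut at about 8% in these data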
Myeloid diff 2 – myeloid differentiation induction. ER-HoxA9 myeloid progenitors, lysozyme-GFP differentiation, flow cytometry. calls only at 10 µM. actives 1% (n = 360,000);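 active = normalized GFP-positive differentiation at or above the plate's own cutoff, the solvent-only control mean plus 3 SD; inconclusive = no clear call, values can overlap the other calls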;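 also: cells exposed to compound for four days before flow analysis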
EBI2 antag – antagonists of human EBI2 receptor. inhibition, % at 5 µM. EBI2 beta-arrestin recruitment, luminescence, 7a,25-OHC stimulated. actives 0.81% (n = 360,000); in the data active = inhibition above about 38%;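 also: enzyme fragment complementation signal reports receptor beta-arrestin coupling in cells; 0% = agonist plus DMSO wells and 100% = wells without agonist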
Target sequence (P32249 whole entry, looked up, the tested form may be a part): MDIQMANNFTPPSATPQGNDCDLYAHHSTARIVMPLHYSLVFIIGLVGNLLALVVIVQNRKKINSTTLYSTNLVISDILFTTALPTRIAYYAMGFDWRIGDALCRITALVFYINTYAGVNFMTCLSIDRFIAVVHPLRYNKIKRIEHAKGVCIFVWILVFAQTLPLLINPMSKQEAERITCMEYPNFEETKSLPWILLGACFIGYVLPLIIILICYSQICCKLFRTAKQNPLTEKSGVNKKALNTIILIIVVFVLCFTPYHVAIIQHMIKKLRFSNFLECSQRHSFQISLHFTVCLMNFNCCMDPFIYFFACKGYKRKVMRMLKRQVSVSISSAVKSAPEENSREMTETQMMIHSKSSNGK
U2OS cAMP counter – counter-screen for MC4R antagonists: nonselective cAMP signaling inhibitors. shares compounds with MC4R antagonist. parental U2OS, forskolin cAMP, LANCE TR-FRET. inhibition, % at 6.5 µM. actives 26% (n = 1,600). AID 602193;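 active = mean inhibition over triplicates above the low-control well mean plus 3 SD, set per campaign, cut at about 13% in these data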;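 also: signal is single emission at 671 nm which falls as cellular cAMP rises; 0% = forskolin-stimulated wells and 100% = buffer without forskolin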
MC4R antag conf – human MC4R cAMP antagonism confirmation | inhibition, % at 6.5 µM | MC4R-expressing cells, MTII-stimulated cAMP, TR-FRET | actives 27% (n = 1,600) | shares compounds with MC4R antagonist; in the data active = inhibition above about 29%;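 also: 0% = agonist stimulated wells alone and 100% = agonist stimulated wells plus saturating reference antagonist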
An asterisk follows results filed as active. An excerpt weighted towards active compounds, which were near 3.7% of everything screened.

For O=C(COC(=O)CNC(=O)c1ccc(Cl)cc1Cl)NCc1ccco1 the results were Granule exo inh 0, MC4R antagonist 31*, MC4R barr agon -2, Myeloid diff 2 inactive, EBI2 antag -15, U2OS cAMP counter 11 and MC4R antag conf 43*.
For O=C(COC(=O)c1ccccc1C(=O)c1ccc(Cl)c([N+](=O)[O-])c1)NC1CC1 the results were Granule exo inh -5, MC4R antagonist 29*, MC4R barr agon 0, Myeloid diff 2 inconclusive, EBI2 antag 12, U2OS cAMP counter 21* and MC4R antag conf -14.
O=C(C1=C[C@H](c2ccc(Br)cc2)C[C@H](OCCCCO)O1)N1CCOCC1 was read as Granule exo inh 10, Myeloid diff 2 inactive and EBI2 antag 3.
O=C(CNC(=O)c1ccc(Cl)cc1Cl)OCC(=O)N1CCCC1=O was read as Granule exo inh 11, MC4R antagonist 35*, MC4R barr agon -2, Myeloid diff 2 inactive, EBI2 antag -8, U2OS cAMP counter 19* and MC4R antag conf 30*.
For COc1ccc(N2CCN(C(=O)COC(=O)COc3ccc(C#N)cc3)CC2)cc1 the results were Granule exo inh -2, MC4R antagonist 17, MC4R barr agon -3, Myeloid diff 2 inactive and EBI2 antag -2.
Screening COCCNC(=O)CCN1N=C(c2ccccc2)CCC1=O returned Granule exo inh 0, MC4R antagonist -5, MC4R barr agon -3, Myeloid diff 2 inactive and EBI2 antag -2.
For CCOC(=O)/C(=N\Nc1ccccc1Cl)N1CCN(c2ccccc2OC)CC1 the results were Granule exo inh 0, MC4R antagonist 29*, MC4R barr agon 0, Myeloid diff 2 inactive, EBI2 antag 22, U2OS cAMP counter 1 and MC4R antag conf -2.
Screening CNC(=O)C12CC3CC(CC(Cl)(C3)C1)C2 returned Granule exo inh 1, MC4R antagonist 0, MC4R barr agon -3, Myeloid diff 2 inactive and EBI2 antag -4.
Screening CCN(CC)c1ccc(C(=C2C=CC(=[N+](CC)CC)C=C2)c2ccccc2)cc1 returned Granule exo inh -15, MC4R antagonist 64*, MC4R barr agon -3, Myeloid diff 2 inconclusive, EBI2 antag 32, U2OS cAMP counter 34* and MC4R antag conf 67*.
Screening CCCCOc1cccc(OCC(=O)Nc2nc3ccccc3[nH]2)c1 returned Granule exo inh 0, MC4R antagonist 33*, MC4R barr agon 7, Myeloid diff 2 inactive, EBI2 antag 4, U2OS cAMP counter -9 and MC4R antag conf -23.
For COc1ccc(CN2CCN(S(=O)(=O)c3ccc(NC(C)=O)cc3)CC2)c(OC)c1OC the results were Granule exo inh -2, MC4R antagonist 31*, MC4R barr agon 1, Myeloid diff 2 active, EBI2 antag 3, U2OS cAMP counter 0 and MC4R antag conf 9.
For Nc1ccccc1C#CC(=O)c1ccccc1 the results were Granule exo inh 2, MC4R antagonist 54*, MC4R barr agon -1, Myeloid diff 2 inconclusive, EBI2 antag -10, U2OS cAMP counter 26* and MC4R antag conf 52*.
`O=C(c1ccoc1)N1CCC2(CC1)Oc1ccc(Cl)cc1C(=O)C21CC(c2ccc(Cl)cc2)=NO1` (centres undefined) gave Granule exo inh -7, MC4R antagonist 5, MC4R barr agon -1, Myeloid diff 2 inactive and EBI2 antag 1.
`NC(Cc1ccccc1)c1csc(Nc2ccc(C(F)(F)F)cn2)n1` (centres undefined) gave Granule exo inh 13, MC4R antagonist 2, MC4R barr agon 5, Myeloid diff 2 inactive and EBI2 antag -5.
`Cc1ccc(-n2c(C)nn(Cc3ccc([N+](=O)[O-])cc3)c2=O)cc1` gave Granule exo inh 2, MC4R antagonist 8, MC4R barr agon -1, Myeloid diff 2 inactive and EBI2 antag 3.
`Cc1ccc(S(=O)(=O)N(C)C)cc1NC(=O)c1cc(C(C)(C)C)nn1Cc1ccccc1` gave Granule exo inh 0, MC4R antagonist 20, MC4R barr agon -1, Myeloid diff 2 inactive and EBI2 antag -2.
